Measured values taken from ChEMBL document CHEMBL1125497, “Synthesis and anticonvulsant activity of enaminones” (J Med Chem, 1992).

Columns and labels:
[1] = Dose protecting 50% of the mice from tonic hind limb extension at the time of […] after ip administration.; assay type: functional; settings: Mus musculus, Hindlimb
How it was run: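 Phase II quantification in CF1 male mice (ca. 24–34 g), dosing ip or po in 0.5% methylcellulose suspension. ED50 is protection from tonic hind limb extension in MES. TD50 is rotorod neurotoxicity. Both were read at time of peak effect and derived by Litchfield–Wilcoxon with 95% confidence limits.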

[2] = Protective index was measured as TD50/ED50 in rat on oral administration; assay type: ADME, organism-based; settings: in vivo, read-out: PI
[3] = Antiepileptic activity in male CF1 mice 2 hr after oral administration measured in neurological toxicity (Tox) test at a dose of 50 mg/kg (no. of animals treated /protected); activity value is 0/4; assay type: functional, Mus musculus
[4] = Time of peak anticonvulsant effect in CF1 MICE after ip administration.; assay type: functional, Mus musculus
How it was run: (§1)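 Male CF1 mice (ca. 24–34 g), compound in 0.5% methylcellulose suspension given ip or po; time (h) at which MES protection (against tonic hind limb extension) peaked was recorded and used for ED50 determination.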

[5] = Antiepileptic activity in male CF1 mice 4 hr after administration measured in maximum electroshock seizure(MES) test at a dose of 300 mg/kg (no. of animals treated /protected); activity value is 1/1; assay type: functional, Mus musculus
[6] = Antiepileptic activity in male CF1 mice 30 min after administration measured in neurological toxicity (Tox) test at a dose of 300 mg/kg (no. of animals treated /protected); activity value is 0/8; assay type: functional, Mus musculus
[7] = Antiepileptic activity in male CF1 mice 30 min after administration measured in subcutaneous pentylenetetrazole (scMet) test at a dose of 300 mg/kg (no. of animals treated /protected); activity value is 0/1; assay type: functional, Mus musculus
[8] = Antiepileptic activity in male CF1 mice 0.25 hr after oral administration measured in maximum electroshock seizure(MES) test at a dose of 50 mg/kg (no. of animals treated /protected); activity value is 2/4; assay type: functional, Mus musculus
[9] = Dose at which anticonvulsant activity was observed in mice; assay type: functional, Mus musculus
[10] = Antiepileptic activity in male CF1 mice 1 hr after oral administration measured in neurological toxicity (Tox) test at a dose of 50 mg/kg (no. of animals treated /protected); activity value is 0/4; assay type: functional, Mus musculus
[11] = Antiepileptic activity in male CF1 mice 4 hr after oral administration measured in neurological toxicity (Tox) test at a dose of 50 mg/kg (no. of animals treated /protected); activity value is 0/4; assay type: functional, Mus musculus
[12] = Antiepileptic activity in male CF1 mice 4 hr after administration measured in subcutaneous pentylenetetrazole (scMet) test at a dose of 300 mg/kg (no. of animals treated /protected); activity value is 0/1; assay type: functional, Mus musculus
[13] = Antiepileptic activity in male CF1 mice 30 min after administration measured in maximum electroshock seizure(MES) test at a dose of 300 mg/kg (no. of animals treated /protected); activity value is 0/1; assay type: functional, Mus musculus
[14] = Antiepileptic activity in male CF1 mice 0.25 hr after oral administration measured in neurological toxicity (Tox) test at a dose of 50 mg/kg (no. of animals treated /protected); activity value is 0/4; assay type: functional, Mus musculus
[15] = Antiepileptic activity in male CF1 mice 2 hr after oral administration measured in maximum electroshock seizure(MES) test at a dose of 50 mg/kg (no. of animals treated /protected); activity value is 2/4; assay type: functional, Mus musculus
[16] = Dose elevating electroshock induced seizure by 20% in CF1 mice after ip administration.; assay type: functional, Mus musculus
How it was run: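 In CF1 male mice (ca. 24–34 g), compound was given ip in 0.5% methylcellulose. The current giving hind limb extension in 50% of mice was found by the up-and-down method, with 15–25 mice per group and a vehicle control group run with each experimental group. At least three doses were tested. The dose raising threshold current by 20% was taken from a plot of dose against % threshold increase.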

[17] = Antiepileptic activity in male CF1 mice 0.5 hr after oral administration measured in maximum electroshock seizure(MES) test at a dose of 50 mg/kg (no. of animals treated /protected); activity value is 4/4; assay type: functional, Mus musculus
[18] = Antiepileptic activity in male CF1 mice 1 hr after oral administration measured in maximum electroshock seizure(MES) test at a dose of 50 mg/kg (no. of animals treated /protected); activity value is 3/4; assay type: functional, Mus musculus
[19] = Oral dose producing neurotoxic effects in 50% of rats; assay type: ADME, organism-based; settings: rat, in vivo
How it was run: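 Phase VI screen in male Sprague-Dawley rats dosed orally. MES protection and rotorod toxicity were scored as animals responding over animals tested at 0.25, 0.5, 1, 2 and 4 h.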

[20] = Antiepileptic activity in male CF1 mice 0.5 hr after oral administration measured in neurological toxicity (Tox) test at a dose of 50 mg/kg (no. of animals treated /protected); activity value is 0/4; assay type: functional, Mus musculus
[21] = Antiepileptic activity in male CF1 mice 4 hr after administration measured in neurological toxicity (Tox) test at a dose of 300 mg/kg (no. of animals treated /protected); activity value is 0/4; assay type: functional, Mus musculus
[22] = Antiepileptic activity in male CF1 mice 4 hr after oral administration measured in maximum electroshock seizure(MES) test at a dose of 50 mg/kg (no. of animals treated /protected); activity value is 2/4; assay type: functional, Mus musculus
[23] = Antiepileptic activity in male CF1 mice 30 min after administration measured in neurological toxicity (Tox) test at a dose of 300 mg/kg (no. of animals treated /protected); activity value is 2/4; assay type: functional, Mus musculus
[24] = Antiepileptic activity in male CF1 mice 4 hr after administration measured in maximum electroshock seizure(MES) test at a dose of 30 mg/kg (no. of animals treated /protected); activity value is 0/1; assay type: functional, Mus musculus
[25] = Antiepileptic activity in male CF1 mice 4 hr after administration measured in maximum electroshock seizure(MES) test at a dose of 300 mg/kg (no. of animals treated /protected); activity value is 0/1; assay type: functional, Mus musculus
[26] = Antiepileptic activity in male CF1 mice 30 min after administration measured in maximum electroshock seizure(MES) test at a dose of 300 mg/kg (no. of animals treated /protected); activity value is 1/1; assay type: functional, Mus musculus
[27] = Antiepileptic activity in male CF1 mice 30 min after administration measured in subcutaneous pentylenetetrazole (scMet) test at a dose of 30 mg/kg (no. of animals treated /protected); activity value is 1/1; assay type: functional, Mus musculus
[28] = Antiepileptic activity in male CF1 mice 4 hr after administration measured in neurological toxicity (Tox) test at a dose of 30 mg/kg (no. of animals treated /protected); activity value is 0/2; assay type: functional, Mus musculus
[29] = Antiepileptic activity in male CF1 mice 4 hr after administration measured in neurological toxicity (Tox) test at a dose of 300 mg/kg (no. of animals treated /protected); activity value is 0/2; assay type: functional, Mus musculus
[30] = Antiepileptic activity in male CF1 mice 4 hr after administration measured in subcutaneous pentylenetetrazole (scMet) test at a dose of 30 mg/kg; activity value is 0/1; assay type: functional, Mus musculus
[31] = Antiepileptic activity in male CF1 mice 30 min after administration measured in neurological toxicity (Tox) test at a dose of 30 mg/kg (no. of animals treated /protected); activity value is 0/4; assay type: functional, Mus musculus
[32] = Antiepileptic activity in male CF1 mice 30 min after administration measured in maximum electroshock seizure(MES) test at a dose of 30 mg/kg (no. of animals treated /protected); activity value is 0/1; assay type: functional, Mus musculus
[33] = tested on: Rattus norvegicus; experiment: Dose reducing the seizure severity in rat cornea 0.5 hr after peroral administration.; assay type: functional; settings: po
How it was run: (§2)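 Sprague-Dawley rats (85–95 g initial) were kindled with 4 s, 8 mA corneal stimulations (butacaine anesthesia) to 10 consecutive stage 5 seizures. After a vehicle shock and a 2-day shock-free period, test drug was given ip or po and a single shock applied at time of peak effect. Seizures were scored on a modified Racine 0–5 scale. ED50 is the dose reducing severity by 50% (Litchfield–Wilcoxon).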

[34] = tested on: Rattus norvegicus; experiment: Intraperitoneal dose (0 mg/Kg) reducing rat corneal kindling 0.5 hr after administration.; assay type: functional
How it was run: (§3)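 Sprague-Dawley rats (85–95 g initial weight) kindled by corneal stimulation (4 s, 8 mA) twice daily for 5 to 6 days, then once daily until 10 consecutive stage 5 seizures. Butacaine sulfate 1% applied to the cornea as a topical anaesthetic. After a vehicle shock and a 2-day shock-free period, drug given ip, then a single shock at the time of peak effect. Scored on the modified Racine scale (0–5).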

[35] = tested on: Rattus norvegicus; experiment: Average seizure score for the rat cornea 0.5 hr after intraperitoneal administration of 250 mg/Kg of compound; assay type: functional; how it was run: as §2
[36] = tested on: Rattus norvegicus; experiment: Intraperitoneal dose (150 mg/Kg) reducing rat corneal kindling 0.5 hr after administration.; assay type: functional; how it was run: as §2
[37] = tested on: Rattus norvegicus; experiment: Intraperitoneal dose (100 mg/Kg) reducing rat corneal kindling 0.5 hr after administration.; assay type: functional; how it was run: as §2
[38] = tested on: Rattus norvegicus; experiment: Average seizure score for the rat cornea 0.5 hr after intraperitoneal administration of 0 mg/Kg of compound; assay type: functional; how it was run: as §3
[39] = Time of peak neurotoxic effect in CF1 MICE after ip administration.; assay type: ADME, organism-based; settings: mouse, in vivo
How it was run: (§4)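 Male CF1 mice (ca. 24–34 g), compound ip in 0.5% methylcellulose suspension; neurological deficit assessed by rotorod test, time (h) of peak neurotoxic effect recorded for TD50 determination.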

[40] = tested on: Rattus norvegicus; experiment: Intraperitoneal dose (200 mg/Kg) reducing rat corneal kindling 0.5 hr after administration.; assay type: functional; how it was run: as §2
[41] = tested on: Rattus norvegicus; experiment: Average seizure score for the rat cornea 0.5 hr after intraperitoneal administration of 100 mg/Kg of compound; assay type: functional; how it was run: as §2
[42] = tested on: Rattus norvegicus; experiment: Dose reducing the seizure severity in rat cornea 1 hr after peroral administration.; assay type: ADME, organism-based; settings: po; how it was run: as §2
[43] = tested on: Rattus norvegicus; experiment: Average seizure score for the rat cornea 0.5 hr after intraperitoneal administration of 200 mg/Kg of compound; assay type: functional; how it was run: as §2
[44] = tested on: Rattus norvegicus; experiment: Average seizure score for the rat cornea 0.5 hr after intraperitoneal administration of 150 mg/Kg of compound; assay type: functional; how it was run: as §2
[45] = Time of peak neurotoxic effect in CF1 mice; assay type: ADME; settings: mouse, in vivo; how it was run: as §4
[46] = Time of peak anticonvulsant effect in CF1 mice; assay type: functional, Mus musculus; how it was run: as §1
[47] = tested on: Rattus norvegicus; experiment: Intraperitoneal dose (250 mg/Kg) reducing rat corneal kindling 0.5 hr after administration.; assay type: functional; how it was run: as §2

SMILES: COC(=O)C1C(=O)C=C(NCc2ccc(F)cc2)CC1C (stereo not drawn)
- ED50 [1]: 159 mg/kg
- selectivity ratio [2]: 4.7
- Activity [3]: 0
- TPE [4]: 0.5
- Activity [5]: 1
- Activity [6]: 0
- Activity [7]: 0
- Activity [8]: 2
- Dose [9]: >100 mg/kg
- Activity [10]: 0
- Activity [11]: 0
- Activity [12]: 0
- Activity [13]: 0
- Activity [14]: 0
- Activity [15]: 2
- Dose [16]: 10 mg/kg
- Activity [17]: 4
- Activity [18]: 3
- TD50 [19]: > 230 mg/kg
- Activity [20]: 0
- Activity [21]: 0
- Activity [22]: 2

SMILES: COC(=O)C1C(=O)C=C(Nc2ccc(C)cc2)CC1C (stereo not drawn)
- Activity [23]: 2
- Activity [7]: 0
- Dose [9]: <=100 mg kg-1
- Activity [24]: 0
- Activity [25]: 0
- Activity [26]: 1
- Activity [12]: 0
- Activity [27]: 1
- Activity [28]: 0
- Activity [29]: 0
- Activity [30]: 0
- Activity [31]: 0
- Activity [32]: 0

SMILES: CCCC(CCC)C(=O)O [VALPROIC ACID]
- ED50 [1]: 248 mg/kg
- ED50 [33]: 96 mg/kg
- Reduction [34]: 0%
- Average seizure score [35]: 0.5
- Reduction [36]: 76%
- TPE [4]: 0.5
- Reduction [37]: 49%
- Average seizure score [38]: 5
- TPE [39]: 0.5
- Reduction [40]: 98%
- Dose [16]: 132 mg/kg
- Average seizure score [41]: 2.6
- ED50 [42]: 117 mg/kg
- Average seizure score [43]: 0.1
- Average seizure score [44]: 1.2
- TPE [45]: 0.25
- TPE [46]: 0.25
- Reduction [47]: 90%
